Measured values from ChEMBL document CHEMBL1155924, “Achieving multi-isoform PI3K inhibition in a series of substituted 3,4-dihydro-2H-benzo[1,4]oxazines” (Bioorg Med Chem Lett, 2008).
The source made the active and inactive calls. The rule behind the calls is not given here.

Columns and labels:
[1] = molecular target: T1, Phosphatidylinositol 4,5-bisphosphate 3-kinase catalytic subunit delta isoform (Homo sapiens, UniProt O00329); assay: Inhibition of PI3K delta
T1 sequence (O00329 whole entry): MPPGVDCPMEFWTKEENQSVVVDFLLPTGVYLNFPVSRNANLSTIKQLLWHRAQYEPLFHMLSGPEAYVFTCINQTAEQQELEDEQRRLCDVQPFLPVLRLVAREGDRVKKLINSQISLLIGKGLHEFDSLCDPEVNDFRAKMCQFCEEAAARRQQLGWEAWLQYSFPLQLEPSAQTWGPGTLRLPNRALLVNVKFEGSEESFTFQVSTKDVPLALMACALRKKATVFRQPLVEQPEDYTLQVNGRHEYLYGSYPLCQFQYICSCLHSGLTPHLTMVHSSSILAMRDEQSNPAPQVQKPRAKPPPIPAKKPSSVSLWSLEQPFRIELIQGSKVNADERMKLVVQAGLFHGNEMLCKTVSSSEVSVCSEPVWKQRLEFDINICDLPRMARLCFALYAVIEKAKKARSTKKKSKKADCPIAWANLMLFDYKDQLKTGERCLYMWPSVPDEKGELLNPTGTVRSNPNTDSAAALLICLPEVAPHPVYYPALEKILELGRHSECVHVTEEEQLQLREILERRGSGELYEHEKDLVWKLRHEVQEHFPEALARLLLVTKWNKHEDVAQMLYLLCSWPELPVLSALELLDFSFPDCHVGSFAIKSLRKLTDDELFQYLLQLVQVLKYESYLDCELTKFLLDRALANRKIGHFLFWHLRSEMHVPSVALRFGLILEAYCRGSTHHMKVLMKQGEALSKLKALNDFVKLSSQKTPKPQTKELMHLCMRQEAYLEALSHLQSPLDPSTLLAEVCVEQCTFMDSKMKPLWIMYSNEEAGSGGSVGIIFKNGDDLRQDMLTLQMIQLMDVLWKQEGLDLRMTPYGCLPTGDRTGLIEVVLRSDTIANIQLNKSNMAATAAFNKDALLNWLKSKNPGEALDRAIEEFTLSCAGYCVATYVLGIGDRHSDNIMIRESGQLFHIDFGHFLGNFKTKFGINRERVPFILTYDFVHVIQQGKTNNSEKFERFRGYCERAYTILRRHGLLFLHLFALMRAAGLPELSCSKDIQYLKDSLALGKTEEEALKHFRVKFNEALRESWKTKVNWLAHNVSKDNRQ

[2] = molecular target: Phosphatidylinositol 4,5-bisphosphate 3-kinase catalytic subunit gamma isoform (Homo sapiens, UniProt P48736); assay: Inhibition of PI3K gamma
[3] = molecular target: Phosphatidylinositol 4,5-bisphosphate 3-kinase catalytic subunit alpha isoform (Homo sapiens, UniProt P42336); assay: Inhibition of PI3K alpha
[4] = molecular target: Phosphatidylinositol 4,5-bisphosphate 3-kinase catalytic subunit beta isoform (Homo sapiens, UniProt P42338); assay: Inhibition of PI3K beta
[5] = test system: Neutrophil; assay: Inhibition of fMLP-stimulated superoxide production in TNF alpha-primed human neutrophils by spectrophotometry; assay type: functional, cell-based
Procedure, shortened: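 Human neutrophils were primed with TNFα and stimulated with fMLP, and cellular superoxide production was monitored. Inhibition values are quoted in nM.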

[6] = Clearance in rat microsomes assessed per mg of protein at 0.5 uM; assay type: ADME, Liver, Microsome; conditions: liver microsomes
[7] = Clearance in human microsomes assessed per mg of protein at 0.5 uM; assay type: ADME, Microsome
[8] = species: Homo sapiens; assay: Selectivity for human PI3K gamma over human PI3K delta
[9] = test system: Hepatocyte; assay: Clearance in rat hepatocyte assessed per mg of protein at 2 uM; assay type: ADME, cell-based, Liver; conditions: hepatocytes
[10] = molecular target: T2, Testis-specific serine/threonine-protein kinase 1 (Homo sapiens) (UniProt Q9BXA7); assay: Inhibition of TSSK1 at 10 uM
T2 sequence (whole entry): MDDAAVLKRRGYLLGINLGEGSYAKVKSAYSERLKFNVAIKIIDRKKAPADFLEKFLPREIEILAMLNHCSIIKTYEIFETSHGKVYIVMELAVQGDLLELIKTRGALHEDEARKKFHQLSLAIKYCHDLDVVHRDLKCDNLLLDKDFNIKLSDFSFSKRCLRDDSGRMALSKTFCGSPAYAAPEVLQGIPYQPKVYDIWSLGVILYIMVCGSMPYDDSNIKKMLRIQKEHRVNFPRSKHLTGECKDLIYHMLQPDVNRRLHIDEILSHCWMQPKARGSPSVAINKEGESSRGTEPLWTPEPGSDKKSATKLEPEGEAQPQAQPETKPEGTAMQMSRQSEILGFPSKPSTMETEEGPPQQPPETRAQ

[11] = molecular target: Serine/threonine-protein kinase pim-1 (Homo sapiens) (UniProt P11309); assay: Inhibition of PIM1 at 10 uM
[12] = Inhibition of CaMK2 at 10 uM
[13] = Inhibition of CK1 at 10 uM
[14] = molecular target: T3, Serine/threonine-protein kinase mTOR (Homo sapiens, UniProt P42345); assay: Inhibition of mTOR at 10 uM
[15] = Cmax in Han-Wistar rat at 3 mg/kg, po; assay type: ADME, organism-based; set-up: dose 3 mg/kg, route oral; conditions: in vivo
Procedure, shortened: (§1)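 Male-or-unspecified Han–Wistar rats were given a single oral dose of 3 mg/kg. Plasma Cmax is reported in ng/mL and AUC in ng h/mL.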

[16] = AUC in Han-Wistar rat at 3 mg/kg, po; assay type: ADME, organism-based; set-up: dose 3 mg/kg, route oral; conditions: plasma; procedure, shortened: as §1
[17] = test system: Rattus norvegicus; assay: Inhibition of anti-CD3-induced IL2 release in po dosed Lewis rat blood; assay type: functional
Procedure, shortened: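 Acute T-cell activation was induced by anti-CD3 antibody in male Lewis rats. Compound was given orally, and IL2 released into blood was measured. Percent inhibition of IL-2 was plotted against log dose (mg/kg) to derive ED50. Values are mean ± SEM, n = 8.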

[18] = molecular target: T3, Serine/threonine-protein kinase mTOR; assay: Inhibition of mTOR
[19] = molecular target: Mitogen-activated protein kinase 14 (Homo sapiens) (UniProt Q16539); assay: Inhibition of SAPK2a at 10 uM
[20] = Clearance in Han-Wistar rat at 1 mg/kg, iv; assay type: ADME, organism-based; set-up: dose 1 mg/kg, route intravenous; conditions: in vivo
Procedure, shortened: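 Han–Wistar rats were dosed intravenously at 1 mg/kg. Clearance is reported in mL/min/kg.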

[21] = Oral bioavailability in Han-Wistar rat at 3 mg/kg; assay type: ADME, organism-based; conditions: in vivo

Phosphatidylinositol 4,5-bisphosphate 3-kinase catalytic subunit beta isoform, sequence (P42338 whole entry, canonical isoform): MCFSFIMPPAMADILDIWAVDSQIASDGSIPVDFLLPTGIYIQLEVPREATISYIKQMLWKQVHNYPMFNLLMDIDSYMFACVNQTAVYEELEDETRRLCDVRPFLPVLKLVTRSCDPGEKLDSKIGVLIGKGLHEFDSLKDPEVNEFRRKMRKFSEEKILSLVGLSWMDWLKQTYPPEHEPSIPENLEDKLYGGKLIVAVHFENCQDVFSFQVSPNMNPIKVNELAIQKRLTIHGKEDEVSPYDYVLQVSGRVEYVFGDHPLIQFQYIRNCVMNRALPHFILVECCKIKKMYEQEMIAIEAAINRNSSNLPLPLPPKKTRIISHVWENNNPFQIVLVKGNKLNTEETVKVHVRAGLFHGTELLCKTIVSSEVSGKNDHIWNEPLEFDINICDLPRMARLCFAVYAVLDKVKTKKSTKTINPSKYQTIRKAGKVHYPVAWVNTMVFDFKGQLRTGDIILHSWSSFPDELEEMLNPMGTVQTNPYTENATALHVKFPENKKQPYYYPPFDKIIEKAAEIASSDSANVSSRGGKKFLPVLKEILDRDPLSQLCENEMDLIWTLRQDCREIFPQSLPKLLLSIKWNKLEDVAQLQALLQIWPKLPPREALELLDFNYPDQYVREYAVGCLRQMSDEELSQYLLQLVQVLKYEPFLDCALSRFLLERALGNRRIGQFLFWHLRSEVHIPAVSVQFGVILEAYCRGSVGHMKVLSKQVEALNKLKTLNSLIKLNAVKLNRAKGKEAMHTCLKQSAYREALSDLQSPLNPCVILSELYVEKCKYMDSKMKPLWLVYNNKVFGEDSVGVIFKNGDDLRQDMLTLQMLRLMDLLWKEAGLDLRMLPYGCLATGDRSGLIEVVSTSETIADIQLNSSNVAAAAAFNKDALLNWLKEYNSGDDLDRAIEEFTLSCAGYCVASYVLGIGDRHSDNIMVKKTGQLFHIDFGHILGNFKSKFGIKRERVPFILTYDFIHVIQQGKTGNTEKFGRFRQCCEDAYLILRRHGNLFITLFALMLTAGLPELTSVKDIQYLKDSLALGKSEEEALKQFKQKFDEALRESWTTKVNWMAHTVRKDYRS
Phosphatidylinositol 4,5-bisphosphate 3-kinase catalytic subunit alpha isoform, sequence (P42336 whole entry, canonical isoform): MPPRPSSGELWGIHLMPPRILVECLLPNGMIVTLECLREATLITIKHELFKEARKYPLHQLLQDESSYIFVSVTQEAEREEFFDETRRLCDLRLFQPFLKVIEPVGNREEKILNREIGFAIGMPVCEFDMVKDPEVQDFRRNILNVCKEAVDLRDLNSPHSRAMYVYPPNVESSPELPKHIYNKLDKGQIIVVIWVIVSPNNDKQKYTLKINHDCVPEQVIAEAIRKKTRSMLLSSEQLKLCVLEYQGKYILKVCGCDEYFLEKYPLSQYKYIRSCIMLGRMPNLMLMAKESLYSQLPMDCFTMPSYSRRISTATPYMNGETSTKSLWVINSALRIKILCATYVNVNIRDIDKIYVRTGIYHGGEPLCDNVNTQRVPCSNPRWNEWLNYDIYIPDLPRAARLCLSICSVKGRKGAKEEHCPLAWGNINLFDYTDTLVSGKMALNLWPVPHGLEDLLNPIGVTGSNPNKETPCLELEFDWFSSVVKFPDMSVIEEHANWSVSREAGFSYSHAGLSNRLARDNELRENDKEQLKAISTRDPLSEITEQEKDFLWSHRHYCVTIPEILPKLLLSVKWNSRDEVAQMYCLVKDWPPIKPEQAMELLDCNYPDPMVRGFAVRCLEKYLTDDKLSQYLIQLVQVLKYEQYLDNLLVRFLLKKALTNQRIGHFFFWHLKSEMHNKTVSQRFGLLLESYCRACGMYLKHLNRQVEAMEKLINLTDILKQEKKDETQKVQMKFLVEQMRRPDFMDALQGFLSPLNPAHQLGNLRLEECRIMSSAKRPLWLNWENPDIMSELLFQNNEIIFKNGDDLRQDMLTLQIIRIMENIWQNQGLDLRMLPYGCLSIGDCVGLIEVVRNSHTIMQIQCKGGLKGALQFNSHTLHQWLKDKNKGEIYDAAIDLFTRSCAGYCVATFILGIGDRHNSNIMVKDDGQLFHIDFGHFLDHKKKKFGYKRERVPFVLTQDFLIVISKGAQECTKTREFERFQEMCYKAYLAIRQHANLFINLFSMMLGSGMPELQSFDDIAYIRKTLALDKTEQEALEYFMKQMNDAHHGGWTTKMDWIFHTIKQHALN
Phosphatidylinositol 4,5-bisphosphate 3-kinase catalytic subunit gamma isoform, sequence (P48736 whole entry, canonical isoform): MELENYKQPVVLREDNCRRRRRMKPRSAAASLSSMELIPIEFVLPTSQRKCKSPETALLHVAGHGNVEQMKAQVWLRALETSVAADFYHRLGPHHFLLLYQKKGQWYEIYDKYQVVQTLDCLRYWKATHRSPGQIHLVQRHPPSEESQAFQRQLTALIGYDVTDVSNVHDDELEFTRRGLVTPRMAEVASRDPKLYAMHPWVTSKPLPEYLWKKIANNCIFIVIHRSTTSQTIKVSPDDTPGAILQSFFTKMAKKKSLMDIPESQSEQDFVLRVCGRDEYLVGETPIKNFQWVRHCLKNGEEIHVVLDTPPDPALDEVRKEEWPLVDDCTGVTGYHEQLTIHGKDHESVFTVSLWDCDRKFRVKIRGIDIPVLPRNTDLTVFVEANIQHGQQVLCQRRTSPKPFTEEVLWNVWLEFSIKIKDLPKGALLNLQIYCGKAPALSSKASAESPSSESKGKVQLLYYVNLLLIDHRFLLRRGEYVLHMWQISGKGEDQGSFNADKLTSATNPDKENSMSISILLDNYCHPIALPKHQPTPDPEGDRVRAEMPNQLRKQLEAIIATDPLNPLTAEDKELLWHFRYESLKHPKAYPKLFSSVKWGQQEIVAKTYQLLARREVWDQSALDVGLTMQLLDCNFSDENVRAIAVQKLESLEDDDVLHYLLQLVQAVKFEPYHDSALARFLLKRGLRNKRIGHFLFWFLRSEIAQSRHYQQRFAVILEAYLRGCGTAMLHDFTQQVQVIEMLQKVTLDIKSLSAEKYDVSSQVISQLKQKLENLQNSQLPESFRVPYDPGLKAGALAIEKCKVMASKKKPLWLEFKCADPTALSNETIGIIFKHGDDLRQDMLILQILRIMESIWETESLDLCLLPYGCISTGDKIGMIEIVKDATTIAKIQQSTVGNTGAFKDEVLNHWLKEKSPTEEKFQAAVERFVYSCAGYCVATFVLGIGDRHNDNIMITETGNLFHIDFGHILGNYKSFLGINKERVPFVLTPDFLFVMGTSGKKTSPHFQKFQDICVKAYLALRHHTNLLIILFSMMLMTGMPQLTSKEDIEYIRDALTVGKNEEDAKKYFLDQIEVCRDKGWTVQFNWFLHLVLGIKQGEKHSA
Serine/threonine-protein kinase pim-1 (Homo sapiens), sequence (P11309 whole entry, looked up): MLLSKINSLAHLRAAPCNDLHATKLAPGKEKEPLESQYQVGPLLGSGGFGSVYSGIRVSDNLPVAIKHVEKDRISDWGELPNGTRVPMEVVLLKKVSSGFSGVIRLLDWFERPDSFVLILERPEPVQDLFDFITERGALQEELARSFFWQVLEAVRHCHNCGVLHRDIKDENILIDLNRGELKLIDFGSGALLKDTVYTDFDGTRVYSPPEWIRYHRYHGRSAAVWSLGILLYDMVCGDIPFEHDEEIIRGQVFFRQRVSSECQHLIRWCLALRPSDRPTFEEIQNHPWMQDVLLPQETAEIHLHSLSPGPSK
Mitogen-activated protein kinase 14 (Homo sapiens), sequence (Q16539 whole entry): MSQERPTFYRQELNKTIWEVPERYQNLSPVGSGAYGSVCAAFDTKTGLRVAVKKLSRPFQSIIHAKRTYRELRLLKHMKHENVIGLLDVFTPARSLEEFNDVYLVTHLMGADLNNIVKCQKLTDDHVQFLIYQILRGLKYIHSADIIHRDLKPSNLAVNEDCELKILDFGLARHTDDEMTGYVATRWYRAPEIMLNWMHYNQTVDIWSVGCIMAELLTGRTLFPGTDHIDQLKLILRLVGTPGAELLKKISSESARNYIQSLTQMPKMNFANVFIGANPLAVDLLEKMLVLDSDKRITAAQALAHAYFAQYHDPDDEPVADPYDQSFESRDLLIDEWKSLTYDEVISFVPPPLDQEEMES

SMILES | IC50 [1] [nM] | IC50 [2] [nM] | IC50 [3] [nM] | IC50 [4] [nM] | other results
CC1(C)Cc2nc(N3CCOc4ccc(-c5ncccn5)cc43)sc2C(=O)N1 | 123 | 189 | 791 | 623 | –
CC1(C)Cc2nc(N3CCOc4cc(F)ccc43)sc2C(=O)N1 | 783 | 357 | – | 1240 | –
CC1(C)Cc2nc(N3CCOc4ccc(C5CC5)cc43)sc2C(=O)N1 | 155 | 210 | – | 834 | –
CC1(C)Cc2nc(N3CCOc4c(F)cccc43)sc2C(=O)N1 | 11200 | 16800 | – | 11700 | –
CC1(C)Cc2nc(N3CCOc4ccc(-c5ccccc5)cc43)sc2C(=O)N1 | 50 | 80 | – | 3660 | IC50 [5]: 573 nM; microsomal CLint at 0.5 µM [6]: 39 µL/min/mg; microsomal CLint at 0.5 µM [7]: 21 µL/min/mg
CC1(C)CC(=O)c2sc(N3CCOc4ncccc43)nc2C1 | 5730 | 6650 | 11300 | 5310 | –
CC(=O)c1ccc2c(c1)N(c1nc3c(s1)C(=O)NC(C)(C)C3)CCO2 | 366 | 318 | – | 1450 | –
COc1ccc2c(c1)OCCN2c1nc2c(s1)C(=O)NC(C)(C)C2 | 230 | 440 | 1130 | 1590 | –
CC1(C)CC(=O)c2sc(N3CCOc4ccccc43)nc2C1 | 614 | 829 | 676 | 511 | fold change (FC) [8]: 2; IC50 [5]: 759 nM; microsomal CLint at 0.5 µM [6]: 220 µL/min/mg; microsomal CLint at 0.5 µM [7]: 47 µL/min/mg; CL [9]: 162 µL/min/mg
Cn1cc(-c2ccc3c(c2)N(c2nc4c(s2)C(=O)CC(C)(C)C4)CCO3)cn1 | 49 | 52 | 294 | 336 | IC50 [5]: 44 nM; microsomal CLint at 0.5 µM [6]: 39 µL/min/mg; microsomal CLint at 0.5 µM [7]: 36 µL/min/mg; CL [9]: 8 µL/min/mg
CC1(C)Cc2nc(N3CCOc4ccc(-c5ccn[nH]5)cc43)sc2C(=O)N1 | 90 | 145 | 917 | 1470 | –
CC1(C)CC(=O)c2sc(N3CCOc4cc(-c5ccccc5)ccc43)nc2C1 | 1050 | > 20000 | > 20000 | – | –
Cc1ccc(-c2ccc3c(c2)N(c2nc4c(s2)C(=O)NC(C)(C)C4)CCO3)cn1 | 21 | 28 | 116 | 452 | inhibition [10]: > 80%; inhibition [11]: > 80%; inhibition [12]: > 80%; inhibition [13]: > 80%; Activity [14]: inactive; IC50 [5]: 57 nM; microsomal CLint at 0.5 µM [6]: 17 µL/min/mg; microsomal CLint at 0.5 µM [7]: 25 µL/min/mg; CL [9]: 7 µL/min/mg; Cmax [15]: 649 ng/mL; AUC [16]: 2880 ng·h/mL; ED50 [17]: 15 mg/kg; IC50 [18]: > 15000 nM
Cn1cc(-c2ccc3c(c2)N(c2nc4c(s2)C(=O)NC(C)(C)C4)CCO3)cn1 | – | – | – | – | inhibition [11]: > 50%; inhibition [19]: > 50%; clearance [9]: 0 µL/min/mg; Cmax [15]: 1220 ng/mL; AUC [16]: 6160 ng·h/mL; clearance [20]: 7 mL/min/kg; bioavailability [21]: 97%; ED50 [17]: 25 mg/kg
CC1(C)CC(=O)c2sc(N3CCOc4cc(Br)ccc43)nc2C1 | 549 | 3130 | 2850 | 5340 | –
Cc1ccc(-c2ccc3c(c2)N(c2nc4c(s2)C(=O)CC(C)(C)C4)CCO3)cn1 | 26 | 73 | 164 | 308 | microsomal CLint at 0.5 µM [6]: 25 µL/min/mg; microsomal CLint at 0.5 µM [7]: 48 µL/min/mg
CC1(C)Cc2nc(N3CCOc4cnccc43)sc2C(=O)N1 | > 20000 | – | – | – | –
